We go through 33 compounds from ChEMBL document CHEMBL1122117, “Pyridazinones. 1. Synthesis and antisecretory and antiulcer activities of thio amide derivatives” (1982).

Usually inhibition in vivo stands for the drop in the measured response relative to a control, in per cent. One may read the ED50 as the dose at which the effect has come halfway, by size or by number of responders. Higher therefore signals a need for a large dose.

SMILES strings stand for the structures.

The subject of assay [1] is Rattus norvegicus. The assay can be described thus: Inhibition of gastric antisecretory activity in the pylorus-ligated rat at a dose of 100 mg/kg administered intraduodenally. The assay is classed as functional. As to conditions: Stomach, route intraduodenal. The method in brief: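 Shay pylorus-ligated rats, fasted, six per group, ligated under ether. A single intraduodenal dose of 100 mg/kg was given in 1% carboxymethylcellulose, against a vehicle control. The stomach was removed 7 h later, juice volume measured, and free acid titrated with 0.1 N NaOH to pH 3.0 as hourly output. Results are given as percent inhibition versus control.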

The test system of assay [2] is Rattus norvegicus. The assay can be described thus: Effective dose required for gastric antisecretory activity in the pylorus-ligated rat after intraduodenal administration. The assay is classed as functional. As to conditions: Stomach. The method in brief:
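Pylorus ligated under ether in fasted rats, six per group. Test agents were given intraduodenally at several dose levels in 1% carboxymethylcellulose, with a vehicle control group. After 7 h the gastric juice volume was measured and titrated with 0.1 N NaOH to pH 3.0 for free acid, as hourly output per rat. ED50 was calculated.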

Assay [3] concerns Rattus norvegicus. The assay can be described thus: Antiulcer activity in male Donry rat for 50% inhibition of aspirin induced gastric lesions after intraduodenal administration. The following applies: Stomach. The assay is classed as functional. In a few lines:
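Aspirin ulcer model. Male Donryu rats of 200–220 g were food-deprived 24 h, ten per group, pylorus-ligated, then dosed intraduodenally. Ten min later they received oral aspirin 100 mg/kg in 1% carboxymethylcellulose. At 7 h the summed lengths of glandular lesions gave the ulcer index (mm). ED50 by Litchfield–Wilcoxon.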

The subject of assay [4] is Rattus norvegicus. The assay can be described thus: Antiulcer activity as dose required to inhibit 50% gastric juice secretions in male Wistar rats after intraduodenally administration. The assay is classed as functional. The following applies: intraduodenal.
Assay [5] concerns Rattus norvegicus. The assay can be described thus: Antiulcer activity in male Wistar rats for 50% inhibition of stress induced gastric lesions after peroral administration. It counts as functional. As to conditions: Stomach, po. The method in brief:
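Stress ulcer model. Male Wistar rats of 200–220 g, ten per group, were dosed orally, then immobilized in a stress cage and immersed in a water bath. The stomach was removed 7 h later and summed lesion lengths gave the ulcer index (mm). ED50 by Litchfield–Wilcoxon.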

For assay [6], the species on record is Rattus norvegicus. The assay can be described thus: animal or person. The following applies: Stomach, intraduodenal.

Take `Cc1ccc(=S)n(CCC(=N)S)n1`: the inhibition in vivo at 100 mg/kg in the assay with Rattus norvegicus [1] was determined as 48.5%. The compound further registered an ED50 in the assay on Rattus norvegicus [2] of 100 mg/kg.
For `N=C(S)Cn1nc(-c2ccccc2)ccc1=O`, the inhibition in vivo at 100 mg/kg in the assay on Rattus norvegicus [1] amounted to 5.5%.
Take `N=C(S)CCn1nc(-c2ccc(Cl)c(Cl)c2)ccc1=O`: the inhibition in vivo at 100 mg/kg in the assay on Rattus norvegicus [1] amounted to 55.8%. This compound also returned an ED50 in the assay with Rattus norvegicus [2] of 78.1 mg/kg.
Take `N=C(S)CCn1nc(-c2ccc(Cl)cc2)ccc1=O`: in the assay with Rattus norvegicus [1], the inhibition in vivo at 100 mg/kg amounted to 42.5%. In addition, in the assay with Rattus norvegicus [2], the 50% effective dose (ED50) is > 100 mg/kg.
In the case of `CNC(=O)CCn1nc(-c2ccccc2)ccc1=O`, in the assay on Rattus norvegicus [1], the inhibition in vivo at 100 mg/kg stood at 3.5%.
For the compound `CC(CC(=N)S)N1N=C(c2ccccc2)CCC1=O` (stereo unspecified), the inhibition in vivo at 100 mg/kg in the assay with Rattus norvegicus [1] is 9.2%.
`CC(Cn1ncccc1=S)C(=N)S` (stereo unspecified): the inhibition in vivo at 100 mg/kg in the assay with Rattus norvegicus [1] is -1%.
Regarding `C/N=C(\S)CC(C)n1ncccc1=O` (stereo unspecified), the inhibition in vivo at 100 mg/kg with Rattus norvegicus [1] turned out to be 42.7%. The ED50 in the assay with Rattus norvegicus [2] was > 100 mg/kg.
On to `N=C(S)CCCCCCn1nc(-c2ccccc2)ccc1=O`, for which the inhibition in vivo at 100 mg/kg in the assay on Rattus norvegicus [1] was 33.9%. Moreover, in the assay with Rattus norvegicus [2], the ED50 was > 100 mg/kg.
Take `C/N=C(/S)CCCCCn1nc(-c2ccccc2)ccc1=O`: in the assay on Rattus norvegicus [1], the inhibition in vivo at 100 mg/kg was found to be 92.3%. For the same compound, the ED50 in the assay on Rattus norvegicus [2] was 25.2 mg/kg; with Rattus norvegicus [3], 45.5 mg/kg; in the assay on Rattus norvegicus [4], 15 mg/kg; in the assay on Rattus norvegicus [5] it was 18.3 mg/kg.
`Cc1ccc(=O)n(CCCC(=N)S)n1`: the inhibition in vivo at 100 mg/kg in the assay on Rattus norvegicus [1] was 36.3%. The ED50 in the assay on Rattus norvegicus [2] was > 100 mg/kg.
For the compound `N#CCCn1nc(-c2ccccc2)ccc1=O`, in the assay with Rattus norvegicus [1], the inhibition in vivo at 100 mg/kg was 10.1%.
With `Cc1ccc(=O)n(CCCCCCC(=N)S)n1`, the inhibition in vivo at 100 mg/kg in the assay on Rattus norvegicus [1] came out at 29.5%. Moreover, in the assay with Rattus norvegicus [2], the ED50 is > 100 mg/kg.
In the case of `CC1=NN(CCC(=N)S)C(=O)CC1`, the inhibition in vivo at 100 mg/kg in the assay on Rattus norvegicus [1] was 34.8%. The ED50 in the assay with Rattus norvegicus [2] was > 100 mg/kg.
As for `N=C(S)CCN1N=C(c2ccc(Cl)c(Cl)c2)CCC1=O`, the inhibition in vivo at 100 mg/kg in the assay with Rattus norvegicus [1] stood at 47.2%. Also, the ED50 in the assay on Rattus norvegicus [2] is > 100 mg/kg.
For the compound `O=c1ccc(-c2ccccc2)nn1CCC(=S)N1CCCC1`, in the assay with Rattus norvegicus [1], the inhibition in vivo at 100 mg/kg worked out at 38.2%. For the same compound, the ED50 with Rattus norvegicus [2] was > 100 mg/kg.
With `CC(Cn1ncccc1=O)C(=N)S` (stereo unspecified), the inhibition in vivo at 100 mg/kg in the assay on Rattus norvegicus [1] is 40.3%. Also, in the assay on Rattus norvegicus [2], the ED50 is > 100 mg/kg.
The corresponding values for `N=C(S)CCN1N=C(c2ccc(Cl)cc2)CCC1=O` are 43.1% and > 100 mg/kg.
On to `Cc1ccc(=O)n(CCC(N)=O)n1`, for which the inhibition in vivo at 100 mg/kg in the assay on Rattus norvegicus [1] is -2.9%.
On to `Cc1ccc(=O)n(CCC(=N)S)n1`, for which the inhibition in vivo at 100 mg/kg with Rattus norvegicus [1] was found to be 73.9%. Also, the ED50 in the assay on Rattus norvegicus [2] was 43.2 mg/kg; in the assay with Rattus norvegicus [3], > 100 mg/kg; in the assay on Rattus norvegicus [4] it was 51.3 mg/kg; with Rattus norvegicus [5], > 50 mg/kg.
With `N=C(S)CCCCn1nc(-c2ccccc2)ccc1=O`, the inhibition in vivo at 100 mg/kg in the assay on Rattus norvegicus [1] worked out at 33.8%. Also, the ED50 in the assay on Rattus norvegicus [2] is > 100 mg/kg.
Turning to `Cc1ccc(=O)n(CCCCCC(=N)S)n1`, the inhibition in vivo at 100 mg/kg in the assay on Rattus norvegicus [1] worked out at 36.6%. Also, the ED50 in the assay with Rattus norvegicus [2] was > 100 mg/kg.
With `C/N=C(\S)CCn1ncccc1=O`, in the assay with Rattus norvegicus [1], the inhibition in vivo at 100 mg/kg worked out at 30.7%. Besides, the ED50 with Rattus norvegicus [2] was > 100 mg/kg.
With `CCOC(=O)CCn1nc(-c2ccccc2)ccc1=O`, in the assay with Rattus norvegicus [1], the inhibition in vivo at 100 mg/kg worked out at 6.3%.
In the case of `COc1ccc(-c2ccc(=O)n(CCC(=N)S)n2)cc1`, the inhibition in vivo at 100 mg/kg with Rattus norvegicus [1] was found to be 20.7%. The ED50 with Rattus norvegicus [2] was > 100 mg/kg.
As to `N=C(S)CCn1ncc2ccccc2c1=O`, in the assay on Rattus norvegicus [1], the inhibition in vivo at 100 mg/kg was 58.3%. In addition, in the assay with Rattus norvegicus [2], the ED50 was found to be 90.1 mg/kg.
On to `CC(CC(=N)S)n1nc(-c2ccccc2)ccc1=O` (stereo unspecified), for which the inhibition in vivo at 100 mg/kg in the assay with Rattus norvegicus [1] came to 15.5%.
As to `Cc1ccc(=O)n(CC(C)C(=N)S)n1` (stereo unspecified), the inhibition in vivo at 100 mg/kg in the assay on Rattus norvegicus [1] amounted to 30.2%. For the same compound, the ED50 with Rattus norvegicus [2] is > 100 mg/kg.
As for `CN(C)C(=S)CCn1nc(-c2ccccc2)ccc1=O`, the inhibition in vivo at 100 mg/kg in the assay with Rattus norvegicus [1] stood at 46%.
Consider `N=C(S)CCn1nc(-c2cccs2)ccc1=O`, for which the inhibition in vivo at 100 mg/kg with Rattus norvegicus [1] was 50.2%. The compound also showed an ED50 with Rattus norvegicus [2] of 100 mg/kg.
On to `O=c1cccnn1CCC(=S)N1CCCC1`, for which the inhibition in vivo at 100 mg/kg with Rattus norvegicus [1] was 29.7%. In addition, the ED50 in the assay with Rattus norvegicus [2] was > 100 mg/kg.
On to `C/N=C(\S)CCn1nc(-c2ccccc2)ccc1=O`, for which, in the assay with Rattus norvegicus [1], the inhibition in vivo at 100 mg/kg was 68.2%. The ED50 was 58.5 mg/kg with Rattus norvegicus [2], 66.3 mg/kg in the assay on Rattus norvegicus [3], 50.1 mg/kg in the assay with Rattus norvegicus [4] and 28.3 mg/kg with Rattus norvegicus [5].
For the compound `CN/C(=N\CCSCc1nc[nH]c1C)NC#N` [CIMETIDINE], the ED50 in the assay listed under Rattus norvegicus [6] is > 100 mg/kg; in the assay with Rattus norvegicus [5], 43.2 mg/kg.
